Results published in ChEMBL document CHEMBL4049418, “6-OH-Phenanthroquinolizidine Alkaloid and Its Derivatives Exert Potent Anticancer Activity by Delaying S Phase Progression” (J Med Chem, 2017).

What was measured:
[1] = system: A549; assay: Antiproliferative activity against human A549 cells assessed as reduction in viability after 72 hrs by SRB assay; type: functional, cell-based; conditions: A549, 72 h
In short: (§1)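 Cells seeded and dosed in triplicate for 72 h. Suspension lines (HL-60, K-562, K562/ADR, HL-60/MX2) were read by MTT: 5 mg/mL MTT stock added, 4 h at 37 °C, formazan dissolved in 10% SDS/5% isobutanol/10 mM HCl, A570. Adherent lines were read by SRB: fixed with cold 10% TCA, stained with 0.4% SRB in 1% acetic acid, A540. IC50 from four-parameter logistic fit; mean of ≥3 independent experiments.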

[2] = system: Bel-7402; assay: Antiproliferative activity against human Bel7402 cells assessed as reduction in viability after 72 hrs by SRB assay; type: functional, cell-based; conditions: Bel-7402, 72 h; in short: as §1
[3] = system: K562/Adr; assay: Antiproliferative activity against human K562/ADR cells after 72 hrs by MTT assay; type: functional, cell-based; in short: as §1
[4] = system: K562; assay: Antiproliferative activity against human K562 cells after 72 hrs by MTT assay; type: functional, cell-based; conditions: K562, 72 h; in short: as §1
[5] = Resistance factor, ratio of IC50 for human K562/ADR cells to IC50 for human K562 cells; type: functional
In short: (§2)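 72 h treatment in triplicate; suspended lines (HL-60, K-562, K562/ADR, HL-60/MX2) read by MTT (4 h, SDS/isobutanol/HCl solubilization, 570 nm); adherent KB and KB/VCR (MEM, 10% FBS) by SRB after TCA fixation (540 nm); IC₅₀ by four-parameter logistic fit, mean of ≥3 independent experiments.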

[6] = system: KB; assay: Antiproliferative activity against human KB cells after 72 hrs by SRB assay; type: functional, cell-based; in short: as §1
[7] = Antiproliferative activity against human KB/VCR cells after 72 hrs by SRB assay; type: functional, cell-based; in short: as §1
[8] = Resistance factor, ratio of IC50 for human KB/VCR cells to IC50 for human KB cells; type: functional; in short: as §2
[9] = Resistance factor, ratio of IC50 for human HL60/MX2 cells to IC50 for human HL60 cells; type: functional; in short: as §2
[10] = system: HL60/MX2; assay: Antiproliferative activity against human HL60/MX2 cells after 72 hrs by MTT assay; type: functional, cell-based; conditions: HL60/MX2, 72 h; in short: as §1
[11] = system: HL-60; assay: Antiproliferative activity against human HL60 cells after 72 hrs by MTT assay; type: functional, cell-based; conditions: HL-60, 72 h; in short: as §1
[12] = Cytotoxicity against Sprague-Dawley rat primary neuronal cells assessed as reduction in cell viability after 24 hrs by MTT assay; type: cell-based
[13] = system: L02; assay: Antiproliferative activity against human LO2 cells assessed as reduction in viability after 72 hrs by SRB assay; type: cell-based; conditions: L02, 72 h; in short: as §1
[14] = Selectivity ratio of IC50 for human MRC5 cells to IC50 for human A549 cells
In short: (§3)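 SRB assay: A549 (F-12, 10% FBS) and MRC-5/MRC-9 (EMEM, 10% FBS) treated in triplicate 72 h, fixed with ice-cold 10% TCA, stained with 0.4% SRB in 1% acetic acid, absorbance 540 nm; IC₅₀ by four-parameter logistic fit, mean of ≥3 independent experiments.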

[15] = Cytotoxicity against Sprague-Dawley rat primary neuronal cells assessed as reduction in cell viability at 300 nM after 24 hrs by MTT assay; type: cell-based; conditions: read-out: INH
[16] = Selectivity ratio of IC50 for human MRC9 cells to IC50 for human A549 cells; in short: as §3
[17] = Antiproliferative activity against human MRC9 cells assessed as reduction in viability after 72 hrs by SRB assay; type: cell-based; conditions: MRC9, 72 h; in short: as §1
[18] = system: MRC5; assay: Antiproliferative activity against human MRC5 cells assessed as reduction in viability after 72 hrs by SRB assay; type: cell-based; conditions: MRC5, 72 h; in short: as §1

SMILES	IC50 [1] [nM]	IC50 [2] [nM]	also measured
COc1cc2c3c(c4ccc(OCCOC(=O)[C@H](C)N)cc4c2cc1OC)CN1CCCCC1C3 (some centres undefined)	49	47	
COc1cc2c3c(c4ccc(OC(=O)C(C)(C)C)cc4c2cc1OC)CN1CCCCC1C3 (centres undefined)	103	136	
COc1cccc2c1C(=O)c1c(O)c3c(c(O)c1C2=O)C[C@@](O)(C(=O)CO)C[C@@H]3O[C@H]1C[C@H](N)[C@H](O)[C@H](C)O1.Cl [DOXORUBICIN HYDROCHLORIDE]			IC50 [3]: 3310 nM; IC50 [4]: 77.7 nM; Ratio IC50 [5]: 42.6
CCOC(=O)COc1ccc2c3c(c4cc(OC)c(OC)cc4c2c1)CC1CCCCN1C3 (centres undefined)	458	411	
COc1cc2c3c(c4ccc(OC(=O)c5ccco5)cc4c2cc1OC)CN1CCCCC1C3 (centres undefined)	52	59	
COc1cc2c3c(c4ccc(OCc5ccccc5)cc4c2cc1OC)CN1CCCCC1C3O (racemic)	1530	917	
COc1cc2c3c(c4ccc(O)cc4c2cc1OC)CN1CCCC[C@H]1C3	182	320	
CC[C@]1(O)C[C@H]2CN(CCc3c([nH]c4ccccc34)[C@@](C(=O)OC)(c3cc4c(cc3OC)N(C=O)[C@H]3[C@@](O)(C(=O)OC)[C@H](OC(C)=O)[C@]5(CC)C=CCN6CC[C@]43[C@@H]65)C2)C1 [VINCRISTINE]			IC50 [6]: 0.2 nM; IC50 [7]: 239 nM; Ratio IC50 [8]: 1193.5
COc1cc2c3c(c4ccc(OC(=O)c5cccs5)cc4c2cc1OC)CN1CCCCC1C3 (centres undefined)	115	79	
COc1cc2c3c(c4ccc(OC(=O)c5cccnc5)cc4c2cc1OC)CN1CCCCC1C3 (centres undefined)	277	238	
COc1cc2c3c(c4ccc(OC(=O)C5CC5)cc4c2cc1OC)CN1CCCCC1C3 (centres undefined)	30	29	
COc1cc2c3c(c4ccc(OC(=O)C5CCCCC5)cc4c2cc1OC)CN1CCCCC1C3 (centres undefined)	191	115	
Cl.Cl.O=C1c2c(O)ccc(O)c2C(=O)c2c(NCCNCCO)ccc(NCCNCCO)c21 [MITOXANTRONE HYDROCHLORIDE]			Ratio IC50 [9]: 48.7; IC50 [10]: 351 nM; IC50 [11]: 7.2 nM

The next lines start with results.

IC50 [1] [nM]	IC50 [2] [nM]	SMILES	also measured
16	14	COc1cc2c3c(c4ccc(OCC(N)=O)cc4c2cc1OC)CN1CCCCC1C3 (centres undefined)	
1.2 to 2.9	3.4 to 3.5	COc1cc2c3c(c4ccc(O)cc4c2cc1OC)CN1CCCCC1C3 (racemic)	
12.9	25.8	COc1cc2c3c(c4ccc(OCC#N)cc4c2cc1OC)CN1CCCC[C@H]1C3	
12	8	COc1cc2c3c(c4ccc(O)cc4c2cc1OC)CN1CCCCC1C3O (racemic)	
30	33	C#CCOc1ccc2c3c(c4cc(OC)c(OC)cc4c2c1)CC1CCCCN1C3 (centres undefined)	
1 to 3	2.2 to 6	COc1cc2c3c(c4ccc(OCC#N)cc4c2cc1OC)CN1CCCCC1C3 (racemic)	
0.8	2.4	COc1cc2c3c(c4ccc(OCC#N)cc4c2cc1OC)CN1CCCC[C@@H]1C3	inhibition (INH) [12]: Dose-dependent effect; IC50 [13]: 3.9 nM; Ratio IC50 [14]: 3 - 4; cytotoxicity at 24 h, 0.3 µM [15]: 50%; Ratio IC50 [16]: 3 - 4; IC50 [17]: 2.7 nM; IC50 [18]: 3.2 nM
22	23	COc1cc2c3c(c4ccc(OC(C)=O)cc4c2cc1OC)CN1CCCCC1C3 (centres undefined)	
29	20	COc1cc2c3c(c4ccc(OC(=O)c5cccc6nnsc56)cc4c2cc1OC)CN1CCCCC1C3 (centres undefined)	
